In brackets after ≈: the same amount, converted by molar mass.
Experiments:
[1] = system: Human immunodeficiency virus 1; assay: Concentration required to inhibit HIV-1 induced cytopathicity in human MT-4 lymphocyte cells.; format: functional, organism-based
Summary of the method: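 MT-4 cells at 5 × 10⁵/mL were infected with HIV-1 at 100 CCID₅₀ per mL of cell suspension, then mixed 1:1 with serial dilutions of compound. After 5 days, viable cells were counted by trypan blue staining. EC₅₀ was the concentration giving 50% protection against virus-induced loss of viable cells. Values are means of at least three to five independent experiments.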

[2] = system: MT4; assay: Concentration required to reduce human MT-4 cell viability by 50%.; format: functional
Summary of the method: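 Mock-infected MT-4 cells were cultured 5 days with serial dilutions of compound, and viable cells were counted by trypan blue staining. CC₅₀ was the concentration reducing viable cell number by 50%. Values are means of at least three to five independent experiments.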

[3] = system: MT4; assay: Ratio of effective concentration to that of cytotoxic concentration against HIV-1 induced cytopathogenicity in MT-4 cells; format: functional
[4] = Human immunodeficiency virus 1, Lymphocyte, read-out: EC50
[5] = Homo sapiens, MT4, read-out: CC50

Structure (SMILES) | EC50 [1, 4] | CC50 [2, 5] | Selectivity index [3] | EC50 ([1]; lymphocyte) | CC50 [2]
Cc1cn([C@@H]2O[C@H](CO)[C@@]3(OS(=O)(=O)C=C3N)[C@H]2O[Si](C)(C)C(C)(C)C)c(=O)[nH]c1=O | > 40 µg/mL | 106 µg/mL (≈ 223 µM) | <2.6 | – | –
Cc1cn([C@@H]2O[C@H](CO[Si](C)(C)C(C)(C)C)[C@@]3(OS(=O)(=O)C=C3N)[C@H]2O[Si](C)(C)C(C)(C)C)c(=O)[nH]c1=O | 0.034 µg/mL (≈ 0.0576 µM) | 7.7 µg/mL (≈ 13.1 µM) | – | – | –
Cc1c(Sc2ccccc2)n(COCCO)c(=O)[nH]c1=O [HEPT] | 5.5 µg/mL (≈ 17.8 µM) | > 200 µg/mL | >36 | – | –
CC(=O)Nc1ccn([C@@H]2O[C@H](CO[Si](C)(C)C(C)(C)C)[C@@]3(OS(=O)(=O)C=C3N)[C@H]2O[Si](C)(C)C(C)(C)C)c(=O)n1 | 0.097 µg/mL (≈ 0.157 µM) | 7.5 µg/mL (≈ 12.2 µM) | 77 | – | –
Cc1cn([C@H]2C[C@]3(OS(=O)(=O)C=C3N)[C@@H](CO[Si](C)(C)C(C)(C)C)O2)c(=O)[nH]c1=O | > 0.8 µg/mL | 1.5 µg/mL (≈ 3.26 µM) | <1.9 | – | –
CC(C)(C)[Si](C)(C)O[C@H]1[C@H](n2ccc(=O)[nH]c2=O)O[C@H](CO)[C@]12OS(=O)(=O)C=C2N | > 100 µg/mL | 221 µg/mL (≈ 479 µM) | <2 | – | –
CC(C)(C)[Si](C)(C)OC[C@H]1O[C@@H](n2ccc(=O)[nH]c2=O)[C@H](O[Si](C)(C)C(C)(C)C)C12OS(=O)(=O)C=C2N (stereo in doubt; 11b) | – | – | <2 | > 1.6 µg/mL | 3.1 µg/mL (≈ 5.38 µM)
Cc1ccnc2c1NC(=O)c1cccnc1N2C1CC1 [NEVIRAPINE] | 0.038 µg/mL (≈ 0.143 µM) | > 20 µg/mL | >526 | – | –
Cc1cn([C@@H]2O[C@H](CO)[C@]3(OS(=O)(=O)C=C3N)[C@H]2O)c(=O)[nH]c1=O | > 500 µg/mL | > 500 µg/mL | <1 | – | –
Cc1cn([C@@H]2O[C@H](CO[Si](C)(C)C(C)(C)C)[C@@]3(OS(=O)(=O)C=C3N)[C@H]2O)c(=O)[nH]c1=O | > 20 µg/mL | 45 µg/mL (≈ 94.6 µM) | <2.2 | – | –
CC(C)(C)[Si](C)(C)OC[C@H]1O[C@@H](n2ccc(=O)[nH]c2=O)[C@H](O[Si](C)(C)C(C)(C)C)C12OS(=O)(=O)C=C2N (stereo in doubt; 12b) | – | – | 73 | 0.114 µg/mL (≈ 0.198 µM) | 8.3 µg/mL (≈ 14.4 µM)
NC1=CS(=O)(=O)O[C@]12[C@@H](CO)O[C@@H](n1ccc(=O)[nH]c1=O)[C@@H]2O | > 80 µg/mL | 320 µg/mL (≈ 921 µM) | <4 | – | –
Cc1cn([C@@H]2O[C@H](CO)[C@@]3(OS(=O)(=O)C=C3N)[C@H]2O)c(=O)[nH]c1=O | > 100 µg/mL | > 100 µg/mL | – | – | –
Cc1cn([C@@H]2O[C@H](CO[Si](C)(C)C(C)(C)C)[C@]3(OS(=O)(=O)C=C3N)[C@H]2O[Si](C)(C)C(C)(C)C)c(=O)[nH]c1=O | > 4 µg/mL | 18 µg/mL (≈ 30.5 µM) | <4.5 | – | –
CC(C)=CCN1Cc2cccc3[nH]c(=S)n(c23)C[C@@H]1C | 0.021 µg/mL (≈ 0.0731 µM) | > 20 µg/mL | >952 | – | –
Cc1cn([C@@H]2O[C@H](CO[Si](C)(C)C(C)(C)C)[C@@](C#N)(OS(C)(=O)=O)[C@H]2O[Si](C)(C)C(C)(C)C)c(=O)[nH]c1=O | > 1.6 µg/mL | 4.3 µg/mL (≈ 7.29 µM) | <2.7 | – | –
CC(=O)Nc1ccn([C@@H]2O[C@H](CO[Si](C)(C)C(C)(C)C)[C@]3(OS(=O)(=O)C=C3N)[C@H]2O[Si](C)(C)C(C)(C)C)c(=O)n1 | > 4 µg/mL | 7.1 µg/mL (≈ 11.5 µM) | <1.8 | – | –
